# Test results published in ChEMBL document CHEMBL4725350, “2-Oxaadamant-1-yl Ureas as Soluble Epoxide Hydrolase Inhibitors: In Vivo Evaluation in a Murine Model of Acute Pancreatitis” (J Med Chem, 2020).
# Calls of active or inactive are those of the source. No cut-off for these calls is given here.
# Columns and labels:
# [1] = system: AR-42J cell line; assay: Protection against cerulein-induced pancreatic damage in rat AR42J cells assessed as reduction in TNF-alpha mRNA level at 60 uM preincubated for 1 hr followed by cerulein addition and measured after 8 hrs by Trisure-reagent based RT-PCR analysis; assay type: functional, cell-based; conditions: time 9.0 hrs
# How it was run: (§1)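 Rat pancreatic acinar AR42J cells are exposed to 10 nM cerulein with or without inhibitor co-incubation at 60 μM. IL-6, TNF-α, CHOP and TRB3 mRNA levels are measured and compared with control and cerulein-only cells. Mean ± SEM, n = 5 per group.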
# [2] = system: AR-42J cell line; assay: Protection against cerulein-induced pancreatic damage in rat AR42J cells assessed as reduction in IL-6 mRNA level at 60 uM preincubated for 1 hr followed by cerulein addition and measured after 8 hrs by Trisure-reagent based RT-PCR analysis; assay type: functional, cell-based; conditions: time 9.0 hrs; how it was run: as §1
# [3] = system: THLE-2; assay: Cytotoxicity against human THLE-2 cells assessed as reduction in cell viability measured after 72 hrs by ATPlite assay; assay type: cell-based; conditions: thle-2, 72 h, read-out: LC50 (the source's name)
# How it was run: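 THLE-2 cells were grown in BEGM with 0.7 μg/mL phosphoethanolamine, 0.5 ng/mL EGF and 10% FBS, plated at 10,000 cells/well and left to adhere for 24 h. Cells were exposed to 0–100 μM final (1% DMSO) for 72 h at 37 °C, 5% CO2.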
# [4] = molecular target: Voltage-gated inwardly rectifying potassium channel KCNH2 (Homo sapiens, UniProt Q12809); assay: Inhibition of human ERG at 10 uM
# Voltage-gated inwardly rectifying potassium channel KCNH2, sequence (Q12809 whole entry): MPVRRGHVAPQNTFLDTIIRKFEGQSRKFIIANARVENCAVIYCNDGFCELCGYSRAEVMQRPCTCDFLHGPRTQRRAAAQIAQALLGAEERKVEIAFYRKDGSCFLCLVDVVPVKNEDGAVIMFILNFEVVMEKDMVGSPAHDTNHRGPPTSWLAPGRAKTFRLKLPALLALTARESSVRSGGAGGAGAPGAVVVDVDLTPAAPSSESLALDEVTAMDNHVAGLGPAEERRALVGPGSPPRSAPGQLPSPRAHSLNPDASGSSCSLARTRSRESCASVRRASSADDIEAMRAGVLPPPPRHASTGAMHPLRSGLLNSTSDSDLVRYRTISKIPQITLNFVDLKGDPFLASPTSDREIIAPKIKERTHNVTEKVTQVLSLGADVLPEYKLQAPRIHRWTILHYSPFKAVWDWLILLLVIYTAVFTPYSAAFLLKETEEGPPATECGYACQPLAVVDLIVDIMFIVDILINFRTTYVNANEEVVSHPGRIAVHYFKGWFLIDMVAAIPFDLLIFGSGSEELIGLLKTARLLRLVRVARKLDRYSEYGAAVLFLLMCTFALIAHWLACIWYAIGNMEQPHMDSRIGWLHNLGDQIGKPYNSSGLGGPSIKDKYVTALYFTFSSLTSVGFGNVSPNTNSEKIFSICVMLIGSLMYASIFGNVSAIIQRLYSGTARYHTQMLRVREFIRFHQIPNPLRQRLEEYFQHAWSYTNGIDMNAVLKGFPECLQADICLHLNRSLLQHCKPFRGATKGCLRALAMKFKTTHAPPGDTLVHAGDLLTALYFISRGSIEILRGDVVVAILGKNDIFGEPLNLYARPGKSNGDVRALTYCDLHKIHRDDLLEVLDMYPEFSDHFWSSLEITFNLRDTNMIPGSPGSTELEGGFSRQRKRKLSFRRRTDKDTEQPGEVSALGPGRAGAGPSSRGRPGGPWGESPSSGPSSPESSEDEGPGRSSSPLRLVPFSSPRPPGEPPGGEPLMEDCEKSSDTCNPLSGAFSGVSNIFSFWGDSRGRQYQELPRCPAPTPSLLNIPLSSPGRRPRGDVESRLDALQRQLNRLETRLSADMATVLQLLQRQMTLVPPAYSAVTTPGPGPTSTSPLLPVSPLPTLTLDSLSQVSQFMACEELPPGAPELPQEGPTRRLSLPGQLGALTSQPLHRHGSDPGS
# [5] = Stability in rat liver microsomes assessed as parent compound remaining measured after 60 mins in presence of NADPH by LC-MS/MS analysis; assay type: ADME, Microsome; conditions: read-out: Stabilty
# How it was run: (§2)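 Compound is incubated at 37 °C with human, mouse or rat liver microsomes in 50 mM phosphate buffer pH 7.4. […] Samples at 0–60 min are quenched into acetonitrile; percent parent remaining at 60 min is reported. Testosterone is the positive control.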
# [6] = molecular target: T1, Bifunctional epoxide hydrolase 2 (Rattus norvegicus, UniProt P80299); assay: Inhibition of recombinant rat soluble epoxide hydrolase using CMNPC as substrate preincubated for 5 mins followed by substrate addition and measured at 30 secs interval for 10 mins by fluorescence assay
# T1 sequence (P80299 whole entry): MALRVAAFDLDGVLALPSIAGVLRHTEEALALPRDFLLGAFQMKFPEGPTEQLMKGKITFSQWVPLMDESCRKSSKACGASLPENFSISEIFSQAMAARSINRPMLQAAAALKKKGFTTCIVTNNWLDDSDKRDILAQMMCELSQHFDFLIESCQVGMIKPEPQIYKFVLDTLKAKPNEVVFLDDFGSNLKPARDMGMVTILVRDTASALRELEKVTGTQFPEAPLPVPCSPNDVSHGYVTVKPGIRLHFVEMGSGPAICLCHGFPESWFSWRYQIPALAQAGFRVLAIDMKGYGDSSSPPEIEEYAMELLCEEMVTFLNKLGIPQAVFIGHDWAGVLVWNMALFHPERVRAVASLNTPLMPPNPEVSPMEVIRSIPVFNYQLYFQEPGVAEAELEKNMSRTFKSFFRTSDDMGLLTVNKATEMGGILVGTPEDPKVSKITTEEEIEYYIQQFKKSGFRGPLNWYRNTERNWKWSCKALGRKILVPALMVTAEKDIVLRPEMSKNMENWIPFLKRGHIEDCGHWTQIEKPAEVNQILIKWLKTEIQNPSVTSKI
# How it was run: (§3)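 Purified recombinant enzyme was preincubated with inhibitor (0.4–100,000 nM final) for 5 min at 30 °C in 100 mM sodium phosphate, pH 7.4, with 0.1 mg/mL BSA and 1% DMSO. CMNPC was added at 5 μM final. 6-Methoxynaphthaldehyde fluorescence (ex 330/em 465 nm) was read every 30 s for 10 min. IC50 values are averages of three replicates.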
# [7] = system: AR-42J cell line; assay: Protection against cerulein-induced pancreatic damage in rat AR42J cells assessed as reduction in TRB3 mRNA level at 60 uM preincubated for 1 hr followed by cerulein addition and measured after 8 hrs by Trisure-reagent based RT-PCR analysis; assay type: functional, cell-based; conditions: time 9.0 hrs; how it was run: as §1
# [8] = Stability in mouse liver microsomes assessed as parent compound remaining measured after 60 mins in presence of NADPH by LC-MS/MS analysis; assay type: ADME, Microsome; conditions: read-out: Stabilty; how it was run: as §2
# [9] = Stability in human liver microsomes assessed as parent compound remaining measured after 60 mins in presence of NADPH by LC-MS/MS analysis; assay type: ADME, Microsome; conditions: read-out: Stabilty; how it was run: as §2
# [10] = system: AR-42J cell line; assay: Protection against cerulein-induced pancreatic damage in rat AR42J cells assessed as reduction in CHOP mRNA level at 60 uM preincubated for 1 hr followed by cerulein addition and measured after 8 hrs by Trisure-reagent based RT-PCR analysis; assay type: functional, cell-based; conditions: time 9.0 hrs; how it was run: as §1
# [11] = physchem; conditions: 1% DMSO/99% PBS buffer solution
# [12] = Cytotoxicity against human PBMC assessed as reduction in cell viability measured after 72 hrs by ATPlite assay; conditions: read-out: LC50 (the source's name)
# [13] = molecular target: T2, Bifunctional epoxide hydrolase 2 (Mus musculus, UniProt P34914); assay: Inhibition of recombinant mouse soluble epoxide hydrolase using CMNPC as substrate preincubated for 5 mins followed by substrate addition and measured at 30 secs interval for 10 mins by fluorescence assay; how it was run: as §3
# T2 sequence (P34914 whole entry): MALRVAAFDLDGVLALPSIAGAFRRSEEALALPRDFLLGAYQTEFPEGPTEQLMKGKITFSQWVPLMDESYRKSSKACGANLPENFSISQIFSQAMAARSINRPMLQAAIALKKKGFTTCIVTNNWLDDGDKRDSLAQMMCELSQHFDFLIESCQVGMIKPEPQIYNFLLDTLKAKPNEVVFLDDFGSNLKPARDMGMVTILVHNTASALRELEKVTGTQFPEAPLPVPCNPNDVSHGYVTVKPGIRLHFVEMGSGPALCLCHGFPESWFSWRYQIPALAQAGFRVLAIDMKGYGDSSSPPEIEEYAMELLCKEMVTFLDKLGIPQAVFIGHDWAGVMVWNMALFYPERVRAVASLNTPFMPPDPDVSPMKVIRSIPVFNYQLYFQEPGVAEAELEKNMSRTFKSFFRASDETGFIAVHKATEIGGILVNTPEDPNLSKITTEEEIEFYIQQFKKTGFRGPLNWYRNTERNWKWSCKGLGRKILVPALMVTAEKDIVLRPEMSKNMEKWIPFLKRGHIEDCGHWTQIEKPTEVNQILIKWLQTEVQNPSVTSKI
# [14] = Cmax in CD-1 mouse at 1 mg/kg, ip measured up to 24 hrs by LC-MS analysis; assay type: ADME, organism-based; set-up: route intraperitoneal, dose 1 mg/kg, time <=24; conditions: in vivo
# How it was run: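 Single dose, 1 mg/kg, given to mice intravenously or intraperitoneally. Parameters are taken from the plasma concentration–time profile: T1/2, Tmax, Cmax, C0 (iv only), AUClast, AUCINF_obs, Vz and Cl. Bioavailability is derived from ip versus iv exposure.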
SMILES,Activity [1],Activity [2],CC50 [3],inhibition (INH) [4],remaining at 1 h [5],IC50 [6],Activity [7],remaining at 1 h [8],remaining at 1 h [9],Activity [10],solubility kinetic at 2 h [11],CC50 [12],IC50 [13],Cmax [14]
CC(C)S(=O)(=O)N1CCC(NC(=O)NC23CC4CC(CC(C4)O2)C3)CC1,Active,Active,> 100000 nM,Not Active,63.9%,1.9 nM,Active,63.9%,72.7%,Active,34 µM,> 20000 nM,79.1 nM,117.33 ng/mL
CC(=O)N1CCC(NC(=O)NC23CC4CC(CC(C4)O2)C3)CC1,Active,Active,> 100000 nM,Not Active,85.1%,3.3 nM,Active,80.5%,88.8%,Active,59 µM,> 20000 nM,92.3 nM,
